Measured values from ChEMBL document CHEMBL5058577, “EUbOPEN Chemogenomics Library 2 (Multiplex)” (2022).

Tested on: HEK-293T
Experiment: Multiplex assay against HEK293T
Format: toxicity, cell-based
Settings: human
Method in brief: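 Live cells were stained at seeding with Hoechst33342, BioTracker Green Microtubule Cytoskeleton Dye, MitoTracker Red and Annexin V Alexa Fluor 680. Following compound addition, they were imaged on a CQ1 microscope at 37°C and 5% CO2 and gated by CellPathfinder machine learning into Hoechst high-intensity objects or normal cells, with normal cells split into healthy, pyknosed or fragmented nuclei and pyknosed cells into mitotic or apoptotic. Tubulin, mitochondrial-mass and membrane-permeability phenotypes are per cents of healthy-nucleus cells.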

[1] = 12 h, 1 µM, compound concentration 1 uM, replicate 1
[2] = 12 h, 1 µM, compound concentration 1 uM, replicate 2
[3] = 12 h, 10 µM, compound concentration 10 uM, replicate 1
[4] = 12 h, 10 µM, compound concentration 10 uM, replicate 2
[5] = 24 h, 1 µM, compound concentration 1 uM, replicate 1
[6] = 24 h, 1 µM, compound concentration 1 uM, replicate 2
[7] = 24 h, 10 µM, compound concentration 10 uM, replicate 1
[8] = 24 h, 10 µM, compound concentration 10 uM, replicate 2
[9] = 48 h, 1 µM, compound concentration 1 uM, replicate 1
[10] = 48 h, 1 µM, compound concentration 1 uM, replicate 2
[11] = 48 h, 10 µM, compound concentration 10 uM, replicate 1
[12] = 48 h, 10 µM, compound concentration 10 uM, replicate 2

## CN1CCC(C(=O)c2cccc(NC(=O)c3c(F)cc(F)cc3F)n2)CC1
[1]
  Population Apoptotic (%): 32%
  Population Fragmented Nuclei (%): 5%
  Population Healthy Nuclei (%): 82%
  Population Hoechst High Intensity Objects (%): 8%
  Population Membrane Permeable-Phenotype (%): 0%
  Population Mitochondria Different-Phenotype (%): 51%
  Population Mitotic Cells (%): 67%
  Population Normal (%): 91%
  Population Pyknosed Nuclei (%): 11%
  Population Tubulin-Different-Phenotype (%): 31%
  Total Cell Count: 396
[2]
  Population Apoptotic (%): 52%
  Population Hoechst High Intensity Objects (%): 7%
  Population Mitochondria Different-Phenotype (%): 59%
  Population Mitotic Cells (%): 47%
  Population Normal (%): 92%
  Population Pyknosed Nuclei (%): 12%
  Population Tubulin-Different-Phenotype (%): 20%
  Total Cell Count: 352
[3]
  Population Apoptotic (%): 52%
  Population Fragmented Nuclei (%): 6%
  Population Healthy Nuclei (%): 80%
  Population Hoechst High Intensity Objects (%): 8%
  Population Membrane Permeable-Phenotype (%): 1%
  Population Mitochondria Different-Phenotype (%): 55%
  Population Mitotic Cells (%): 47%
  Population Normal (%): 91%
  Population Pyknosed Nuclei (%): 12%
  Population Tubulin-Different-Phenotype (%): 50%
  Total Cell Count: 445
[4]
  Population Apoptotic (%): 53%
  Population Hoechst High Intensity Objects (%): 10%
  Population Membrane Permeable-Phenotype (%): 0%
  Population Mitochondria Different-Phenotype (%): 77%
  Population Mitotic Cells (%): 46%
  Population Normal (%): 89%
  Population Pyknosed Nuclei (%): 13%
  Total Cell Count: 401
[5]
  Population Apoptotic (%): 26%
  Population Fragmented Nuclei (%): 11%
  Population Healthy Nuclei (%): 74%
  Population Hoechst High Intensity Objects (%): 4%
  Population Membrane Permeable-Phenotype (%): 0%
  Population Mitochondria Different-Phenotype (%): 30%
  Population Mitotic Cells (%): 73%
  Population Normal (%): 95%
  Population Pyknosed Nuclei (%): 13%
  Population Tubulin-Different-Phenotype (%): 20%
  Total Cell Count: 504
[6]
  Population Apoptotic (%): 42%
  Population Fragmented Nuclei (%): 8%
  Population Healthy Nuclei (%): 83%
  Population Hoechst High Intensity Objects (%): 3%
  Population Mitochondria Different-Phenotype (%): 39%
  Population Mitotic Cells (%): 57%
  Population Normal (%): 96%
  Population Pyknosed Nuclei (%): 7%
  Population Tubulin-Different-Phenotype (%): 17%
  Total Cell Count: 478
[7]
  Population Apoptotic (%): 25%
  Population Fragmented Nuclei (%): 10%
  Population Healthy Nuclei (%): 76%
  Population Hoechst High Intensity Objects (%): 6%
  Population Membrane Permeable-Phenotype (%): 0%
  Population Mitochondria Different-Phenotype (%): 48%
  Population Mitotic Cells (%): 75%
  Population Normal (%): 93%
  Population Pyknosed Nuclei (%): 13%
  Population Tubulin-Different-Phenotype (%): 41%
  Total Cell Count: 583
[8]
  Population Apoptotic (%): 52%
  Population Fragmented Nuclei (%): 8%
  Population Healthy Nuclei (%): 81%
  Population Hoechst High Intensity Objects (%): 8%
  Population Mitochondria Different-Phenotype (%): 64%
  Population Mitotic Cells (%): 47%
  Population Normal (%): 91%
  Population Pyknosed Nuclei (%): 9%
  Population Tubulin-Different-Phenotype (%): 34%
  Total Cell Count: 467
[9]
  Population Apoptotic (%): 22%
  Population Fragmented Nuclei (%): 11%
  Population Healthy Nuclei (%): 80%
  Population Hoechst High Intensity Objects (%): 3%
  Population Membrane Permeable-Phenotype (%): 1%
  Population Mitochondria Different-Phenotype (%): 19%
  Population Mitotic Cells (%): 77%
  Population Normal (%): 96%
  Population Pyknosed Nuclei (%): 7%
  Population Tubulin-Different-Phenotype (%): 12%
  Total Cell Count: 884
[10]
  Population Apoptotic (%): 34%
  Population Fragmented Nuclei (%): 9%
  Population Healthy Nuclei (%): 84%
  Population Mitochondria Different-Phenotype (%): 24%
  Population Mitotic Cells (%): 65%
  Population Pyknosed Nuclei (%): 5%
  Population Tubulin-Different-Phenotype (%): 10%
  Total Cell Count: 692
[11]
  Population Apoptotic (%): 30%
  Population Fragmented Nuclei (%): 13%
  Population Healthy Nuclei (%): 79%
  Population Hoechst High Intensity Objects (%): 4%
  Population Membrane Permeable-Phenotype (%): 0%
  Population Mitochondria Different-Phenotype (%): 35%
  Population Mitotic Cells (%): 69%
  Population Normal (%): 95%
  Population Pyknosed Nuclei (%): 7%
  Population Tubulin-Different-Phenotype (%): 23%
  Total Cell Count: 803
[12]
  Population Apoptotic (%): 28%
  Population Fragmented Nuclei (%): 10%
  Population Healthy Nuclei (%): 81%
  Population Hoechst High Intensity Objects (%): 7%
  Population Mitochondria Different-Phenotype (%): 42%
  Population Mitotic Cells (%): 71%
  Population Normal (%): 92%
  Population Tubulin-Different-Phenotype (%): 25%
  Total Cell Count: 671

## COc1ccc2c(c1OCc1ccccc1)C[C@@H](C(=O)O)N(C(=O)C(c1ccccc1)c1ccccc1)C2 [OLODANRIGAN]
[1]
  Population Apoptotic (%): 39%
  Population Fragmented Nuclei (%): 6%
  Population Healthy Nuclei (%): 82%
  Population Hoechst High Intensity Objects (%): 7%
  Population Membrane Permeable-Phenotype (%): 0%
  Population Mitochondria Different-Phenotype (%): 44%
  Population Mitotic Cells (%): 60%
  Population Normal (%): 92%
  Population Pyknosed Nuclei (%): 11%
  Population Tubulin-Different-Phenotype (%): 21%
  Total Cell Count: 419
[2]
  Population Apoptotic (%): 43%
  Population Fragmented Nuclei (%): 7%
  Population Healthy Nuclei (%): 81%
  Population Mitochondria Different-Phenotype (%): 48%
  Population Mitotic Cells (%): 56%
  Population Pyknosed Nuclei (%): 10%
  Population Tubulin-Different-Phenotype (%): 17%
  Total Cell Count: 409
[3]
  Population Apoptotic (%): 45%
  Population Fragmented Nuclei (%): 6%
  Population Healthy Nuclei (%): 81%
  Population Hoechst High Intensity Objects (%): 6%
  Population Membrane Permeable-Phenotype (%): 0%
  Population Mitochondria Different-Phenotype (%): 42%
  Population Mitotic Cells (%): 54%
  Population Normal (%): 93%
  Population Pyknosed Nuclei (%): 12%
  Population Tubulin-Different-Phenotype (%): 35%
  Total Cell Count: 389
[4]
  Population Apoptotic (%): 44%
  Population Fragmented Nuclei (%): 4%
  Population Healthy Nuclei (%): 83%
  Population Hoechst High Intensity Objects (%): 3%
  Population Mitochondria Different-Phenotype (%): 58%
  Population Mitotic Cells (%): 55%
  Population Normal (%): 96%
  Population Tubulin-Different-Phenotype (%): 27%
  Total Cell Count: 368
[5]
  Population Apoptotic (%): 46%
  Population Fragmented Nuclei (%): 11%
  Population Healthy Nuclei (%): 78%
  Population Hoechst High Intensity Objects (%): 3%
  Population Membrane Permeable-Phenotype (%): 0%
  Population Mitochondria Different-Phenotype (%): 24%
  Population Mitotic Cells (%): 53%
  Population Normal (%): 96%
  Population Pyknosed Nuclei (%): 10%
  Population Tubulin-Different-Phenotype (%): 15%
  Total Cell Count: 614
[6]
  Population Apoptotic (%): 19%
  Population Fragmented Nuclei (%): 10%
  Population Healthy Nuclei (%): 81%
  Population Hoechst High Intensity Objects (%): 6%
  Population Membrane Permeable-Phenotype (%): 1%
  Population Mitochondria Different-Phenotype (%): 30%
  Population Mitotic Cells (%): 80%
  Population Normal (%): 93%
  Population Pyknosed Nuclei (%): 8%
  Population Tubulin-Different-Phenotype (%): 14%
  Total Cell Count: 521
[7]
  Population Apoptotic (%): 40%
  Population Fragmented Nuclei (%): 7%
  Population Healthy Nuclei (%): 78%
  Population Hoechst High Intensity Objects (%): 6%
  Population Membrane Permeable-Phenotype (%): 0%
  Population Mitochondria Different-Phenotype (%): 34%
  Population Mitotic Cells (%): 59%
  Population Normal (%): 93%
  Population Pyknosed Nuclei (%): 13%
  Population Tubulin-Different-Phenotype (%): 32%
  Total Cell Count: 456
[8]
  Population Apoptotic (%): 43%
  Population Fragmented Nuclei (%): 10%
  Population Healthy Nuclei (%): 79%
  Population Mitochondria Different-Phenotype (%): 57%
  Population Mitotic Cells (%): 56%
  Population Pyknosed Nuclei (%): 9%
  Population Tubulin-Different-Phenotype (%): 28%
  Total Cell Count: 414
[9]
  Population Apoptotic (%): 26%
  Population Fragmented Nuclei (%): 13%
  Population Healthy Nuclei (%): 80%
  Population Hoechst High Intensity Objects (%): 2%
  Population Membrane Permeable-Phenotype (%): 0%
  Population Mitochondria Different-Phenotype (%): 15%
  Population Mitotic Cells (%): 73%
  Population Normal (%): 97%
  Population Pyknosed Nuclei (%): 5%
  Population Tubulin-Different-Phenotype (%): 11%
  Total Cell Count: 1083
[10]
  Population Apoptotic (%): 22%
  Population Fragmented Nuclei (%): 15%
  Population Healthy Nuclei (%): 79%
  Population Mitochondria Different-Phenotype (%): 18%
  Population Mitotic Cells (%): 77%
  Population Tubulin-Different-Phenotype (%): 10%
  Total Cell Count: 818
[11]
  Population Apoptotic (%): 32%
  Population Fragmented Nuclei (%): 12%
  Population Healthy Nuclei (%): 78%
  Population Hoechst High Intensity Objects (%): 5%
  Population Membrane Permeable-Phenotype (%): 0%
  Population Mitochondria Different-Phenotype (%): 22%
  Population Mitotic Cells (%): 67%
  Population Normal (%): 94%
  Population Pyknosed Nuclei (%): 8%
  Population Tubulin-Different-Phenotype (%): 15%
  Total Cell Count: 659
[12]
  Population Apoptotic (%): 39%
  Population Healthy Nuclei (%): 80%
  Population Hoechst High Intensity Objects (%): 6%
  Population Mitochondria Different-Phenotype (%): 32%
  Population Mitotic Cells (%): 60%
  Population Normal (%): 93%
  Population Pyknosed Nuclei (%): 7%
  Population Tubulin-Different-Phenotype (%): 18%
  Total Cell Count: 534
